Experimental data published in ChEMBL document CHEMBL1144601, “Synthesis and antiproliferative properties of N3/8-disubstituted 3,8-diazabicyclo[3.2.1]octane analogues of 3,8-bis[2-(3,4,5-trimethoxyphenyl)pyridin-4-yl]methyl-piperazine” (Eur J Med Chem, 2007).
Activity calls are given as the source filed them. The calls are words filed in the database; no cut-off is given here.

How the values were obtained:
HepG2 = experiment: Antiproliferative activity against human HepG2 cells by MTT assay; format: functional, cell-based
How it was run: (§1)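 Exponentially growing cells resuspended in growth medium with serial drug dilutions; viability read by MTT after 96 h at 37 °C, with untreated controls allowed at least three rounds of multiplication. IC50 is the concentration cutting proliferation by 50%, mean ± SD of three independent determinations. Haematological lines were grown in RPMI-1640 with 10% FCS and antibiotics. Solid-tumour lines were grown in their own media with 10% FCS.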

WIL2-NS = experiment: Antiproliferative activity against human WIL-2NS cells by MTT assay; format: functional, cell-based; how it was run: as §1
MCF7 [1] = experiment: Antiproliferative activity against human MCF7 cells by MTT assay; format: functional, cell-based; how it was run: as §1
MT4 = experiment: Antiproliferative activity against human MT4 cells by MTT assay; format: functional, cell-based; how it was run: as §1
SK-MES-1 = experiment: Antiproliferative activity against human SKMES1 cells by MTT assay; format: functional, cell-based; how it was run: as §1
CCRF-SB = experiment: Antiproliferative activity against human CCRF-SB cells by MTT assay; format: functional, cell-based; how it was run: as §1
CCRF-CEM = experiment: Antiproliferative activity against human CCRF-CEM cells by MTT assay; format: functional, cell-based; how it was run: as §1
DU-145 = experiment: Antiproliferative activity against human DU145 cells by MTT assay; format: functional, cell-based; how it was run: as §1
[2] = Antiproliferative activity against human CRL7065 cells by MTT assay; format: functional, cell-based; conditions: CRL-7065; how it was run: as §1
SK-MEL-28 = experiment: Antiproliferative activity against human SK-MEL-28 cells by MTT assay; format: functional, cell-based; how it was run: as §1
MCF7 [3] = experiment: Increase in p21/WAF1 expression level in MCF7 cells at 10 uM after 24 hrs; format: functional, cell-based; conditions: Homo sapiens, TDE = time-dependent effect
How it was run: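 MCF-7 cells plated at 5×10^5 per 6-cm plate the day before were treated at 10 µM for various times. Lysates were made by freeze-thaw in Tris-HCl buffer with protease and phosphatase inhibitors. 30 µg protein was run on 10% SDS-PAGE and transferred to nitrocellulose. Blots were probed overnight at 4 °C with anti-p21 monoclonal (1:200), then a secondary antibody, and detected by ECL; three experiments.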

MCF7 [4] = experiment: Cell cycle arrest in MCF7 cells by accumulation at G2/M phase at 10 uM after 24 hrs; format: functional, Homo sapiens
How it was run: (§2)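 MCF-7 cells grown in DMEM with 2 mM L-glutamine and 10% heat-inactivated FBS, seeded at 5×10^5 cells/well. After 24 h they were exposed to compound at 10 µM for 24 h. Cells plus supernatant were collected, stained with Nicoletti reagent and DNA content read by flow cytometry (FL2, linear amplification). Phase distribution was modelled from the histograms.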

MCF7 [5] = experiment: Induction of apoptosis in human MCF7 cells up to 50 uM after 24 hrs by propidium iodide satining assay; format: functional, cell-based
How it was run: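 MCF-7 cells treated at 10–50 µM for 24 h were washed in PBS. They were resuspended in 0.1% sodium citrate, 0.1% Triton X-100 and 50 µg/mL propidium iodide, then kept 30 min at 4 °C in the dark. Nuclei were read by flow cytometry on a log scale with debris gated out. The % hypodiploid nuclei is from three experiments in triplicate.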

MCF7 [6] = experiment: Cell cycle arrest in MCF7 cells by accumulation at S phase at 10 uM after 24 hrs; format: functional, Homo sapiens; how it was run: as §2
MCF7 [7] = experiment: Cell cycle arrest in MCF7 cells by accumulation at GO/G1 phase at 10 uM after 24hrs; format: functional, Homo sapiens; how it was run: as §2

Row | Structure (SMILES) | IC50 (HepG2) [µM] | IC50 (MCF7 [1]) [µM] | IC50 (SK-MES-1) [µM] | IC50 (CCRF-SB) [µM] | IC50 (CCRF-CEM) [µM] | IC50 (DU-145) [µM] | IC50 (SK-MEL-28) [µM] | IC50 (WIL2-NS) [µM] | IC50 (MT4) [µM] | IC50 [2] [µM] | Activity (MCF7 [3]) | Activity (MCF7 [4]) [%] | Activity (MCF7 [5]) | Activity (MCF7 [6]) [%] | Activity (MCF7 [7]) [%]
1 | CC(=O)Nc1cccc(-c2cc(CN3CC4CCC(C3)N4Cc3ccnc(-c4cccc(NC(C)=O)c4)c3)ccn2)c1 | 43 | 23 | 33 | 17 | 16 | 24 | 34 | 25 | > 100 | > 100 |  |  |  |  | 
2 | O=[N+]([O-])c1cccc(-c2cc(CN3CC4CCC(C3)N4Cc3ccnc(-c4cccc([N+](=O)[O-])c4)c3)ccn2)c1 | 41 | 68 | 30 | 27 | 36 | 85 | 31 | 63 |  | > 100 |  |  |  |  | 
3 | CC[C@@]1(O)C(=O)OCc2c1cc1n(c2=O)Cc2cc3ccccc3nc2-1 [CAMPTOTHECIN] | 0.03 | 0.04 | 0.01 | 0.003 | 0.003 | 0.01 | 0.04 | 0.005 | 0.004 | 0.5 |  |  |  |  | 
4 | CC(=O)Nc1ccc(-c2cc(CN3CC4CCC(C3)N4Cc3ccnc(-c4ccc(NC(C)=O)cc4)c3)ccn2)cc1 | 30 | 43 | 22 | 25 | 19 | 42 | 20 | 30 | 18 | > 100 |  |  |  |  | 
5 | Sc1ncnc2nc[nH]c12 [MERCAPTOPURINE ANHYDROUS] | 8 | 3 | 58 | 1 | 1 | 2 | 15 | 3 | 0.1 | > 100 |  |  |  |  | 
6 | COc1cc(-c2cc(CN3CC4CCC(C3)N4Cc3ccnc(-c4cc(OC)c(OC)c(OC)c4)c3)ccn2)cc(OC)c1OC | 8 | 5 | 10 | 3 | 2 | 14 | 4 | 3 | 2 | > 100 | tde | 7.5 | inactive | 4.6 | 87
7 | COc1cccc(-c2cc(CN3CC4CCC(C3)N4Cc3ccnc(-c4cccc(OC)c4)c3)ccn2)c1 | 15 | 15 | 8 | 12 | 11 | 9 | 8 | 13 |  | > 100 |  |  |  |  | 
8 | Cc1ccc(-c2cc(CN3CC4CCC(C3)N4Cc3ccnc(-c4ccc(C)cc4)c3)ccn2)cc1 | 7 | 7 | 8 | 12 | 8 | 7 | 7 | 26 |  | > 100 |  |  |  |  | 
9 | Oc1ccc(-c2cc(CN3CC4CCC(C3)N4Cc3ccnc(-c4ccc(O)cc4)c3)ccn2)cc1 | 13 | 25 | 23 | 12 | 15 | 15 | 19 | 18 |  | 80 |  |  |  |  | 
10 | Oc1cccc(-c2cc(CN3CC4CCC(C3)N4Cc3ccnc(-c4cccc(O)c4)c3)ccn2)c1 | > 100 | > 100 | > 100 | 16 | 14 | > 100 | > 100 | 28 |  | > 100 |  |  |  |  | 
11 | O=C1C2CCC(N2)C(=O)N1Cc1ccccc1 | 92 | 86 | 81 | 88 | 85 | 87 | 96 | > 100 | > 100 | > 100 |  |  |  |  | 
12 | O=[N+]([O-])c1ccc(-c2cc(CN3CC4CCC(C3)N4Cc3ccnc(-c4ccc([N+](=O)[O-])cc4)c3)ccn2)cc1 | > 100 | > 100 | > 100 | > 100 | 91 | > 100 | > 100 | > 100 |  | > 100 |  |  |  |  | 
13 | Cc1cccc(-c2cc(CN3CC4CCC(C3)N4Cc3ccnc(-c4cccc(C)c4)c3)ccn2)c1 | 41 | 24 | 18 | 18 | 18 | 34 | 15 | 25 | > 100 | > 100 |  |  |  |  | 
14 | Clc1ccc(-c2cc(CN3CC4CCC(C3)N4Cc3ccnc(-c4ccc(Cl)cc4)c3)ccn2)cc1 | 9 | 10 | 12 | 13 | 7 | 9 | 10 | 29 |  | > 100 |  |  |  |  | 
15 | c1ccc(CN2CC3CCC(C2)N3)cc1 | > 100 | > 100 | > 100 | > 100 | > 100 | > 100 | > 100 | > 100 | > 100 | > 100 |  |  |  |  | 

Further lines, with some results ahead:

Row | IC50 (HepG2) [µM] | IC50 (MCF7 [1]) [µM] | IC50 (SK-MES-1) [µM] | IC50 (CCRF-SB) [µM] | IC50 (CCRF-CEM) [µM] | IC50 (DU-145) [µM] | IC50 (SK-MEL-28) [µM] | Structure (SMILES) | IC50 (WIL2-NS) [µM] | IC50 (MT4) [µM] | IC50 [2] [µM] | Activity (MCF7 [3]) | Activity (MCF7 [4]) [%] | Activity (MCF7 [5]) | Activity (MCF7 [6]) [%] | Activity (MCF7 [7]) [%]
16 | 38 | 25 | 10 | 10 | 12 | 14 | 15 | c1ccc(-c2cccc(CN3CC4CCC(C3)N4Cc3cccc(-c4ccccc4)c3)c2)cc1 | 12 |  | 41 |  |  |  |  | 
17 | 18 | 11 | 17 | 7 | 8 | 80 | 13 | c1ccc2c(CN3CC4CCC(C3)N4Cc3cccc4ccccc34)cccc2c1 | 7 |  | 20 |  |  |  |  | 
18 | 50 | 54 | 40 | 9 | 6 | 41 | 30 | c1ccc2c(c1)ccc1c(CN3CC4CCC(C3)N4Cc3cccc4c3ccc3ccccc34)cccc12 | 6 |  | 69 |  |  |  |  | 
19 | 3 | 6 | 3 | 5 | 3 | 2 | 2 | COc1ccc(-c2cc(CN3CC4CCC(C3)N4Cc3ccnc(-c4ccc(OC)cc4)c3)ccn2)cc1 | 6 | 4 | > 100 |  |  |  |  | 
20 | 45 | 84 | 43 | 6 | 7 | 7 | 6 | c1ccc(-c2ccc(CN3CC4CCC(C3)N4Cc3ccc(-c4ccccc4)cc3)cc2)cc1 | 11 | > 100 | > 100 |  |  |  |  | 
21 | > 100 | > 100 | > 100 | 81 | 46 | > 100 | > 100 | c1ccc(CN2CC3CCC(C2)N3Cc2ccccc2)cc1 | 60 | > 100 | > 100 |  |  |  |  | 
22 | 11 | 9 | 11 | 11 | 8 | 8 | 8 | c1ccc(-c2cc(CN3CC4CCC(C3)N4Cc3ccnc(-c4ccccc4)c3)ccn2)cc1 | 15 | 19 | > 100 |  |  |  |  | 
